Key:
[1] = system: phenylephrine-induced contraction in rat aortic ring preparations with intact endothelium; settings: Phe (1 μM)-contracted endothelium-intact rat aortic rings, 30-300 μM
Procedure, shortened: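 Endothelium-intact 3 mm thoracic aortic rings from male Sprague-Dawley rats (250–300 g) were held isometrically at 15 mN in Krebs solution (37°, 95% O2-5% CO2, pH≈7.4) and checked with 0.3 μM Phe then 1 μM ACh. After 60 min equilibration, rings were precontracted with 1 μM Phe and given cumulative water-dissolved test compound (30–300 μM). pD2 came from nonlinear fits of individual curves; mean±SEM, 3–5 rats/group.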

recombinant CD38 = molecular target: T1, recombinant CD38 (Homo sapiens, UniProt P28907); experiment: Inhibition of the NADase; assay type: biochemical; settings: for inhibitory activity against CD38 NADase (in words): recombinant CD38
T1 sequence (P28907 45-300): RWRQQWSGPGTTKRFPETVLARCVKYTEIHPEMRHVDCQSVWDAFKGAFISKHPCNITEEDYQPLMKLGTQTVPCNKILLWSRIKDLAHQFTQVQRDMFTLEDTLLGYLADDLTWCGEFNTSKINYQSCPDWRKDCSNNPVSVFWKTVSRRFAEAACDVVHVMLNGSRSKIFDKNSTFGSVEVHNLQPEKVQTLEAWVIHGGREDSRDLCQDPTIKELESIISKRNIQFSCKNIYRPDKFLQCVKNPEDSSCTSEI

PC12 cells = settings: cited from earlier work
[2] = molecular target: NAD+ glycohydrolase activity of CD38; settings: competitive inhibitor of NAD+ glycohydrolase activity of CD38; cited from earlier work
CD38 = settings: inhibitors of CD38; cited from earlier work

**Q.** With `NC(=O)c1ccc[n+](COCCCCOC[n+]2cccc(C(N)=O)c2)c1.[Cl-].[Cl-]` [Compound 9, 1,4-dimethoxy-butylene-bis-N,N′-3-(aminocarbonyl)-pyridinium dichloride] as the compound, how does the “vascular relaxing effect (in words)” value [1] read?
**A.** no such vascular relaxing effect

**Q.** With `NC(=O)c1ccc[n+](COCCOc2cccc3cccnc23)c1.[Cl-]` [Compound 7, 1-{[2-(8′-quinolyloxy)ethoxy]methyl}-3-(aminocarbonyl)-pyridinium chloride] as the compound, how does the “inhibitory activity against CD38 NADase (in words)” value (“inhibitory activity” below) (recombinant CD38) read?
**A.** weak inhibitory activities

**Q.** What about the “inhibition of acetylcholine (Ach)-induced Ca2+ increase (in words)” value (PC12 cells) of the same compound?
**A.** significantly inhibited

**Q.** With `NC(=O)c1ccc[n+](COC/C=C/COc2cccc3cccnc23)c1.[Cl-]` [Compound 12, (E)-1-{[4-(8′-quinolyloxy)but-2-enyloxy]methyl}-3-(aminocarbonyl)-pyridinium chloride] as the compound, how does the “inhibitory activity” value (recombinant CD38) read?
**A.** weak inhibitory activities

**Q.** With `NC(=O)c1ccc[n+](COCCOc2ccc([N+](=O)[O-])cc2)c1.[Cl-]` [Compound 5, 1-{[2-(4-nitro-phenoxy)ethoxy]methyl}-3-(aminocarbonyl)-pyridinium chloride] as the compound, how does the IC50 (recombinant CD38) read?
**A.** 5.65 mM

**Q.** And the “inhibitory activity” value (recombinant CD38)?
**A.** weak inhibitory activities

**Q.** Which IC50 [2] does the source give for `NC(=O)c1ccc[n+]([C@@H]2C[C@H](COP(=O)([O-])OP(=O)(O)OC[C@H]3O[C@@H](n4cnc5c(N)ncnc54)[C@H](O)[C@@H]3O)[C@@H](O)[C@H]2O)c1` [carba-NAD^+, dinucleotide carbanicotinamide adenine dinucleotide] here?
**A.** ~0.1 mM

**Q.** For `COc1ccc(OCCOC[n+]2cccc(C(N)=O)c2)cc1.[Cl-]` [Compound 3, 1-{[2-(4-methoxy-phenoxy)ethoxy]methyl}-3-(aminocarbonyl)-pyridinium chloride], which IC50 (recombinant CD38) is on record?
**A.** 11.4 mM

**Q.** And the “inhibitory activity” value (recombinant CD38)?
**A.** weak inhibitory activities

**Q.** For `NC(=O)c1ccc[n+]([C@@H]2O[C@H](COP(=O)(O)O)C(O)C2F)c1` (stereo partly drawn) [ara-F NMN], which Ki (CD38) is on record?
**A.** nano-molar range

**Q.** Which “inhibitory activity” value (recombinant CD38) does the source give for `NC(=O)c1ccc[n+](COCCOc2cccc(C(F)(F)F)c2)c1.[Cl-]` [Compound 6, 1-{[2-(3-trifluoromethyl-phenoxy)ethoxy]methyl}-3-(aminocarbonyl)-pyridinium chloride] here?
**A.** no affinity for CD38

**Q.** With `NC(=O)c1ccc[n+](COCCOc2ccc(Oc3ccccc3)cc2)c1.[Cl-]` [Compound 4, 1-{[2-(4-phenoxy-phenoxy)ethoxy]methyl}-3-(aminocarbonyl)-pyridinium chloride] as the compound, how does the IC50 (recombinant CD38) read?
**A.** 3.42 mM

**Q.** What about the “inhibitory activity” value (recombinant CD38) of the same compound?
**A.** weak inhibitory activities

**Q.** And the “vascular relaxing effect (in words)” value [1]?
**A.** concentration-dependent relaxation

**Q.** With `NC(=O)c1c[n+](COCCOc2ccc(Oc3ccccc3)cc2)ccc1N.[Cl-]` [Compound 14, 1-{[2-(4-phenoxy-phenoxy)ethoxy]methyl}-3-(aminocarbonyl)-4-amino-pyridiniu m chloride] as the compound, how does the IC50 (recombinant CD38) read?
**A.** 4.8 mM

**Q.** And the “inhibitory activity” value (recombinant CD38)?
**A.** weak inhibitory activities

**Q.** What does the source list for `NC(=O)c1ccc2c(ccc[n+]2COCCOc2ccc(Oc3ccccc3)cc2)c1.[Cl-]` [Compound 13, 1-{[2-(4-phenoxy-phenoxy)ethoxy]methyl}-6-(aminocarbonyl)-quinolinium chloride]?
**A.** IC50 (recombinant CD38): 2.12 mM; inhibitory activity against CD38 NADase (in words) (recombinant CD38): weak inhibitory activities

Reference: article PMC3357394 (Organic & biomolecular chemistry, 2011)
